Source: ChEMBL document CHEMBL1127799, “Derivatives of a novel cyclopeptolide. 1. Synthesis, antifungal activity, and structure-activity relationships” (1994)
Converted amounts (≈) assume the structure as drawn.

How the values were obtained:
Type in all cases: functional
[1] = test system: Meyerozyma guilliermondii; experiment: Tested for minimum inhibitory concentration against Candida guilliermondii 80 (C.g) at pH 4.5.
How it was run: (§1)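 Broth microdilution in malt extract broth, initial pH 4.5 or 6.5, with 1×10^3 CFU per 0.2 mL well of thawed stored cultures. Compound stocks were made in 5% DMSO/0.2% Tween 80 and diluted to final 0.05–100 μg/mL. Plates were incubated 48 h at 30 °C and read macroscopically. MIC was the lowest concentration with no detectable growth. Vehicle-only wells served as controls.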

Candida albicans [2] = experiment: Tested for minimum subinhibitory concentration against Candida albicans 4 (Candida albicans) at pH 6.5.
How it was run: (§2)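 Malt extract broth microdilution, initial pH 6.5, inoculum 1×10^3 CFU per 0.2 mL well. Compound diluted from 0.08% stock (5% DMSO/0.2% Tween 80) to final 0.05–100 μg/mL. Macroscopic reading after 48 h, 30 °C. MSIC = lowest concentration giving visible growth inhibition in at least two of three triplicates. Vehicle-only negative controls.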

Candida albicans [3] = experiment: Tested for minimum subinhibitory concentration against Candida albicans 88 (Candida albicans) at pH 4.5.
How it was run: (§3)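 Malt extract broth microdilution at initial pH 4.5, 1×10^3 CFU/0.2 mL well, final compound 0.05–100 μg/mL diluted from DMSO/Tween 80 stocks. Incubation was 48 h at 30 °C with macroscopic reading. MSIC was the lowest concentration causing visible growth inhibition in at least two of three triplicates.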

Candida albicans [4] = experiment: Tested for minimum subinhibitory concentration against Candida albicans 9 (Candida albicans) at pH 6.5.; how it was run: as §2
Candida albicans [5] = experiment: Tested for minimum subinhibitory concentration against Candida albicans 90 (Candida albicans) at pH 4.5.; how it was run: as §3
Candida albicans [6] = experiment: Tested for minimum subinhibitory concentration against Candida albicans 26 (Candida albicans) at pH 6.5.; how it was run: as §2
Candida albicans [7] = experiment: Tested for minimum subinhibitory concentration against Candida albicans 3 (Candida albicans) at pH 6.5.; how it was run: as §2
Candida albicans [8] = experiment: Tested for minimum inhibitory concentration against Candida albicans 26 (Candida albicans) at pH 4.5.; how it was run: as §1
Candida albicans [9] = experiment: Tested for minimum inhibitory concentration against Candida albicans 26 (Candida albicans) at pH 6.5.
How it was run: (§4)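 Broth microdilution in malt extract broth, initial pH 6.5, 1×10^3 CFU per 0.2 mL well, from liquid-nitrogen-stored Sabouraud cultures. Compound from 0.08% stock in 5% DMSO/0.2% Tween 80, final 0.05–100 μg/mL. Visual reading after 48 h at 30 °C. MIC = lowest concentration with no detectable growth. Vehicle-only negative controls.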

Candida albicans [10] = experiment: Tested for minimum inhibitory concentration against Candida albicans 3 (Candida albicans) at pH 4.5.; how it was run: as §1
Candida albicans [11] = experiment: Tested for minimum inhibitory concentration against Candida albicans 3 (Candida albicans) at pH 6.5.; how it was run: as §4
Candida albicans [12] = experiment: Tested for minimum inhibitory concentration against Candida albicans 88 (Candida albicans) at pH 4.5.; how it was run: as §1
Candida albicans [13] = experiment: Tested for minimum inhibitory concentration against Candida albicans 88 (Candida albicans) at pH 6.5.; how it was run: as §4
Candida albicans [14] = experiment: Tested for minimum inhibitory concentration against Candida albicans 9 (Candida albicans) at pH 4.5.; how it was run: as §1
Candida albicans [15] = experiment: Tested for minimum inhibitory concentration against Candida albicans 90 (Candida albicans) at pH 4.5.; how it was run: as §1
Candida albicans [16] = experiment: Tested for minimum inhibitory concentration against Candida albicans 124 (Candida albicans) at pH of 4.5.; how it was run: as §1
Candida albicans [17] = experiment: Tested for minimum inhibitory concentration against Candida albicans 124 (Candida albicans) at pH of 6.5.; how it was run: as §1
[18] = test system: Meyerozyma guilliermondii; experiment: Tested for minimum inhibitory concentration against Candida guilliermondii 80 (C.g) at pH of 4.5.; how it was run: as §1
[19] = test system: Meyerozyma guilliermondii; experiment: Tested for minimum subinhibitory concentration against Candida guilliermondii 80 (C.g) at pH 4.5.; how it was run: as §3
Candida albicans [20] = experiment: Tested for minimum subinhibitory concentration against Candida albicans 124 (Candida albicans) at pH 6.5.; how it was run: as §2
Pichia kudriavzevii [21] = experiment: Tested for minimum inhibitory concentration against Candida krusei 132 (C.k) at pH 4.5.; how it was run: as §1
Pichia kudriavzevii [22] = experiment: Tested for minimum inhibitory concentration against Candida krusei 132 (C.k) at pH 6.5.; how it was run: as §4
Candida tropicalis [23] = experiment: Tested for minimum inhibitory concentration against Candida tropicalis 43 (C.t) at pH 6.5.; how it was run: as §4
Candida tropicalis [24] = experiment: Tested for minimum inhibitory concentration against Candida tropicalis 43 (C.t) at pH of 6.5.; how it was run: as §1
Mus musculus [25] = experiment: Tested for efficacy of compound in experimental vaginal candidosis (mouse) after intraperitoneal treatment at dosage of 4 x50 mg kg e-1
How it was run: (§5)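 Female NMRI mice (18–20 g; 10 per group) were hormonally conditioned and infected intravaginally with 3.5×10^4 CFU C. albicans no. 124 in 50 μL Sabouraud's glucose broth. Four doses were given by gavage or ip, at 2 h before and 2, 18 and 24 h after infection. One day after the last dose, vaginal swabs were plated on Sabouraud agar with streptomycin (0.1 mg/mL) for 48 h at 37 °C. Failed reisolation counted as cure.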

Mus musculus [26] = species: Mus musculus; experiment: Tested for efficacy of compound in experimental vaginal candidosis (mouse) after oral treatment at dosage of 4 x300 mg kg e-1; how it was run: as §5
Mus musculus [27] = experiment: Tested for efficacy of compound in experimental systemic candidosis (mouse) after intraperitoneal treatment at dosage of 8 *100 mg kg e-1
How it was run: (§6)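 Mice (female NMRI, 18–20 g; 10 per group) infected by tail-vein injection of 10⁶ CFU C. albicans no. 124. Compound was given intraperitoneally twice daily on 4 consecutive days, starting 2 h before inoculation. Efficacy was scored as survival rate up to day 9 after infection.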

Mus musculus [28] = species: Mus musculus; experiment: Tested for efficacy of compound in experimental systemic candidosis (mouse) after oral treatment at dosage of 8 *100 mg kg e-1
How it was run: (§7)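 Systemic candidiasis: female NMRI mice (18–20 g), 10 per group, infected by intravenous injection of 10⁶ CFU C. albicans no. 124 via lateral tail vein. Oral dosing twice daily on 4 consecutive days, starting 2 h before inoculation. Efficacy taken as survival rate up to day 9 after infection.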

Mus musculus [29] = species: Mus musculus; experiment: Tested for efficacy of compound in experimental systemic candidosis (mouse) after oral treatment at dosage of 8 *200 mg kg e-1; how it was run: as §7
Mus musculus [30] = experiment: Tested for efficacy of compound in experimental vaginal candidosis (mouse) after intraperitoneal treatment at dosage of 4 x100 mg kg e-1; how it was run: as §5
Rattus norvegicus = experiment: Tested for efficacy of compound in experimental vaginal candidosis (rat) after intraperitoneal treatment at dosage of 2x 100 mg kg e-1
How it was run: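 Female Wistar rats (~150 g; 10 per group) were hormonally conditioned and infected intravaginally with 3.5×10^4 CFU C. albicans no. 124 in 50 μL broth. Intraperitoneal dosing was given twice, 2 h before and 18 h after infection. Swabs taken one day after the last dose were plated on streptomycin Sabouraud agar (48 h, 37 °C). Cure meant failed reisolation.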

[31] = test system: Meyerozyma guilliermondii; experiment: Tested for minimum inhibitory concentration against Candida guilliermondii 80 (C.g) at pH 6.5.; how it was run: as §4
Pichia kudriavzevii [32] = experiment: Tested for minimum subinhibitory concentration against Candida krusei 132 (C.k) at pH 4.5.; how it was run: as §3
Mus musculus [33] = experiment: Tested for efficacy of compound in experimental systemic candidosis (mouse) after intraperitoneal treatment at dosage of 8 *25 mg kg e-1; how it was run: as §6

**Q.** Which results are given for `CC[C@@H](C)[C@H]1C(=O)NCC(=O)N(C)[C@@H](C(C)C)C(=O)N[C@@H](Cc2ccc(OC)cc2)C(=O)O[C@H](C)C(=O)N2CCCC[C@H]2C(=O)N(C)[C@@H](C(C)C)C(=O)N[C@@H](C(C)C)C(=O)N(C)[C@@H](CC(=O)O)C(=O)N(C)[C@@H]([C@@H](C)CC)C(=O)N1C`?
**A.** MIC [1]: 6.25 µg/mL (≈ 5.55 µM); MSIC (Candida albicans [2]): 12.5 µg/mL; MSIC (Candida albicans [3]): 0.78 µg/mL; MSIC (Candida albicans [4]): 12.5 µg/mL; MSIC (Candida albicans [5]): 0.78 µg/mL; MSIC (Candida albicans [6]): 6.25 µg/mL; MSIC (Candida albicans [7]): 6.25 µg/mL; MIC (Candida albicans [8]): 6.25 µg/mL (≈ 5.55 µM); MIC (Candida albicans [9]): > 100 µg/mL; MIC (Candida albicans [10]): 6.25 µg/mL (≈ 5.55 µM); MIC (Candida albicans [11]): > 100 µg/mL; MIC (Candida albicans [12]): 12.5 µg/mL (≈ 11.1 µM); MIC (Candida albicans [13]): 100 µg/mL (≈ 88.8 µM); MIC (Candida albicans [14]): 12.5 µg/mL (≈ 11.1 µM); MIC (Candida albicans [15]): 3.12 µg/mL (≈ 2.77 µM); MIC (Candida albicans [16]): 1.56 µg/mL (≈ 1.38 µM); MIC (Candida albicans [17]): 50 µg/mL (≈ 44.4 µM); MIC [18]: 6.25 µg/mL (≈ 5.55 µM); MSIC [19]: 0.8 µg/mL; MSIC (Candida albicans [20]): 3.12 µg/mL; MIC (Pichia kudriavzevii [21]): > 100 µg/mL; MIC (Pichia kudriavzevii [22]): > 100 µg/mL; MIC (Candida tropicalis [23]): 100 µg/mL (≈ 88.8 µM); MIC (Candida tropicalis [24]): 100 µg/mL (≈ 88.8 µM); Efficacy (Mus musculus [25]): 7%; Efficacy (Mus musculus [26]): 64%; Efficacy (Mus musculus [27]): 100%; Efficacy (Mus musculus [28]): 40%; Efficacy (Mus musculus [29]): 90%; Efficacy (Mus musculus [30]): 14%; Efficacy (Rattus norvegicus): 76%; MIC [31]: > 100 µg/mL; MSIC (Pichia kudriavzevii [32]): 1.56 µg/mL; Efficacy (Mus musculus [33]): 20%
